Activity calls are given as the source filed them. The calls are words filed in the database; no cut-off is given here.
Key:
MDA-MB-231 [1] = experiment: Induction of methuosis in human MDA-MB-231 cells assessed as increase in vacuole formation at 10 uM after 24 hrs by phase contrast microscopic analysis relative to control; format: functional
MDA-MB-231 [2] = experiment: Induction of methuosis in human MDA-MB-231 cells assessed as increase in vacuole formation at 1 uM after 24 hrs by phase contrast microscopic analysis relative to control; format: functional
MDA-MB-231 [3] = experiment: Induction of methuosis in human MDA-MB-231 cells xenografted in Balb/c nude mouse assessed as vacuole formation in tumor at 20 mg/kg, iv administered once daily for 13 days measured 6 hrs post last dose by H and E staining based light microscopic method; format: functional, organism-based
Method in brief: (§1)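 Female BALB/c nude mice (4–6 weeks) injected subcutaneously with 5×10^6 MDA-MB-231 cells; at ~100 mm3 (length×width²×0.5) randomized (n = 6) and dosed iv by tail vein once daily at 5 or 20 mg/kg in 10% Kolliphor HS 15 in saline, or vehicle; tumor volume and weight measured daily; tumors excised 6 h after final dose, H&E stained.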

MDA-MB-231 [4] = experiment: Induction of mitochondria originated vacuolization in human MDA-MB-231 cells at 2 uM after 12 hrs by Mito-tracker red staining based phase contrast fluorescent microscopic analysis; format: functional, cell-based
Method in brief: (§2)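 MDA-MB-231 attached overnight on glass-bottom dishes, treated with DMSO or 2 µM for 12 h, then loaded with ER-tracker or Mito-tracker Red; phase-contrast and confocal fluorescence imaging.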

MDA-MB-231 [5] = experiment: Antitumor activity against human MDA-MB-231 cells xenografted in iv dosed Balb/c nude mouse assessed as tumor growth inhibition administered once daily for 13 days measured 6 hrs post last dose; format: functional, organism-based; method in brief: as §1
MDA-MB-231 [6] = experiment: Induction of methuosis in human MDA-MB-231 cells assessed as late endosomal marker Rab7 on vacuole membranes at 2 uM after 12 hrs by anti-Rab7 staining based immunofluorescent microscopic analysis
MDA-MB-231 [7] = experiment: Antiproliferative activity against human MDA-MB-231 cells at 2 uM after 48 hrs in presence of necrosis inhibitor necrostatin-1 by MTS assay; format: functional, cell-based
Method in brief: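 MDA-MB-231 given DMSO, 50 µM necrostatin-1, 2 µM compound, or combinations for 48 h; viability by MTS, means ± SD of triplicate samples.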

MDA-MB-231 [8] = experiment: Induction of endoplasmic reticulum originated vacuolization in human MDA-MB-231 cells at 2 uM after 12 hrs by ER-tracker staining based phase contrast fluorescent microscopic analysis; format: functional, cell-based; method in brief: as §2
MDA-MB-231 [9] = experiment: Induction of mitochondria originated vacuolization in human MDA-MB-231 cells assessed as mitochondrial swelling at 2 uM after 12 hrs by uranyl acetate or lead citrate staining based transmission electron microscopic analysis; format: functional, cell-based
Method in brief: (§3)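 MDA-MB-231 given DMSO or 2 µM for 12 h; fixed in 2.5% glutaraldehyde (0.1 M PBS pH 7.4, 4 °C, 3 h), post-fixed 1% OsO4, ethanol-dehydrated, Spurr's resin embedded; 70 nm sections stained with uranyl acetate or lead citrate, viewed by TEM for organelle swelling.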

MDA-MB-231 [10] = experiment: Induction of methuosis in human MDA-MB-231 cells assessed as macropinocytosis at 2 uM after 12 hrs by lucifer yellow CH staining based phase contrast fluorescent microscopic analysis; format: functional, cell-based
Method in brief: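 MDA-MB-231 incubated with 2 µM compound and Lucifer yellow together for 12 h, PBS-washed, imaged by phase contrast and confocal fluorescence.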

MDA-MB-231 [11] = experiment: Induction of apoptosis in human MDA-MB-231 cells assessed as PARP cleavage at 0.5 to 4 uM after 24 hrs by Western blot analysis; format: functional, cell-based
Method in brief: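 MDA-MB-231 treated 24 h with DMSO, graded compound concentrations or staurosporine; lysed, equal protein separated by 10–15% SDS-PAGE, PVDF transfer, probed for PARP and cleaved PARP, ECL detection.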

MDA-MB-231 [12] = experiment: Induction of endoplasmic reticulum originated vacuolization in human MDA-MB-231 cells assessed as endoplasmic reticulum swelling at 2 uM after 12 hrs by uranyl acetate or lead citrate staining based transmission electron microscopic analysis; format: functional, cell-based; method in brief: as §3
MDA-MB-231 [13] = experiment: Antiproliferative activity against human MDA-MB-231 cells at 2 uM after 48 hrs in presence of autophagy inhibitor 3-MA by MTS assay; format: functional, cell-based
Method in brief: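 MDA-MB-231 given DMSO, 1 mM 3-MA, 2 µM compound, or the combination for 48 h; viability by MTS, means ± SD of triplicate samples.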

MDA-MB-231 [14] = experiment: Antiproliferative activity against human MDA-MB-231 cells after 48 hrs by crystal violet staining based microscopic method; format: functional, cell-based
Method in brief: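 MDA-MB-231 seeded, cultured 12 h, medium refreshed, then exposed to 0.1% DMSO or graded compound concentrations for 48 h; fixed in 4% paraformaldehyde 15 min at room temperature, stained with crystal violet, examined by optical microscopy and quantified.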

MDA-MB-231 [15] = experiment: Induction of methuosis in human MDA-MB-231 cells assessed as macropinocytosis at 2 uM after 12 hrs by lyso-tracker red staining based phase contrast fluorescent microscopic analysis; format: functional, cell-based
Method in brief: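 MDA-MB-231 treated 2 µM for 12 h, then loaded with Lyso-tracker Red; phase-contrast and confocal fluorescence imaging.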

MDA-MB-231 [16] = experiment: Induction of methuosis in human MDA-MB-231 cells assessed as increase in vacuole formation at 2 uM after 24 hrs in presence of autophagy inhibitor 3-MA by optical microscopic analysis; format: functional, cell-based
Method in brief: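 Optical microscopy of MDA-MB-231 after 24 h with DMSO, 1 mM 3-MA, 2 µM compound, or both.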

MDA-MB-231 [17] = experiment: Induction of methuosis in human MDA-MB-231 cells assessed as increase in vacuole formation at 2 uM after 24 hrs in presence of pan-caspase inhibitor Z-VAD-FMK by optical microscopic analysis; format: functional, cell-based
Method in brief: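 Optical microscopy of MDA-MB-231 after 24 h with DMSO, 100 µM Z-VAD-FMK, 2 µM compound, or both.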

MDA-MB-231 [18] = experiment: Induction of apoptosis in human MDA-MB-231 cells assessed as caspase-3 activation at 0.5 to 4 uM after 24 hrs; format: functional, cell-based
Method in brief: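 After 24 h exposure to DMSO, graded compound concentrations or staurosporine, MDA-MB-231 cells were harvested, lysed and caspase 3 activity measured with a commercial activity kit.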

MDA-MB-231 [19] = experiment: Induction of methuosis in human MDA-MB-231 cells assessed as increase in vacuole formation at 2 uM after 24 hrs in presence of necrosis inhibitor necrostatin-1 by optical microscopic analysis; format: functional, cell-based
Method in brief: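 Optical microscopy of MDA-MB-231 after 24 h with DMSO, 50 µM necrostatin-1, 2 µM compound, or both.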

MDA-MB-231 [20] = experiment: Antiproliferative activity against human MDA-MB-231 cells at 2 uM after 48 hrs in presence of pan-caspase inhibitor Z-VAD-FMK by MTS assay; format: functional, cell-based
Method in brief: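 Cells pretreated 1 h with 100 µM Z-VAD-FMK, then 2 µM compound (0.1 µM staurosporine as comparator) alone or combined for 48 h; MTS viability, means ± SD of triplicates.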

MDA-MB-231 [21] = experiment: Induction of methuosis in human MDA-MB-231 cells assessed as increase in vacuole formation at 2 uM after 12 to 24 hrs by optical microscopic analysis; format: functional, cell-based
Method in brief: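 MDA-MB-231 treated with 2 µM and inspected by optical microscopy at successive times (12, 24, 48 h) for vesicle accumulation and vacuole fusion.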

| SMILES | Activity (MDA-MB-231 [1]) | Activity (MDA-MB-231 [2]) | other results |
| --- | --- | --- | --- |
| Cc1cc(NC(=O)c2ccc(C)c(Nc3cc(-c4cccnc4)nc4[nH]ccc34)c2)n(C)n1 | 95.24% | 2.48% |  |
| Cc1ccc(C(=O)Nc2cccc(C(F)(F)F)c2)cc1Nc1cc(-c2cccnc2)nc2c1ccn2C | 70.96% | 3.63% |  |
| Cc1ccc(C(=O)Nc2cccc(C(F)(F)F)c2)cc1Nc1cc(-c2ccncc2)nc2[nH]ccc12 | 1.94% | 0% |  |
| COc1cccc(NC(=O)c2ccc(C)c(Nc3cc(-c4cccnc4)nc4[nH]ccc34)c2)c1 | 100% | 76.86% |  |
| Cc1ccc(C(=O)Nc2cccc(C(F)(F)F)c2)cc1Nc1cc(-c2cccnc2)nc2[nH]ccc12 | 99.42% | 70.29% |  |
| Cc1ccc(NC(=O)c2cccc(C(F)(F)F)c2)cc1Nc1cc(-c2cccnc2)nc2c1ccn2C | 96.27% | 16.08% |  |
| Cc1ccc(NC(=S)Nc2cccc(C(F)(F)F)c2)cc1Nc1cc(-c2cccnc2)nc2[nH]ccc12 | 87.3% | 1.26% |  |
| Cc1ccc(C(=O)N2CCOCC2)cc1Nc1cc(-c2cccnc2)nc2[nH]ccc12 | 0% | 0% |  |
| Cc1cccc(NC(=O)c2ccc(C)c(Nc3cc(-c4cccnc4)nc4[nH]ccc34)c2)c1 | 97.68% | 11.24% |  |
| Cc1ccc(NC(=O)c2cccc(C(F)(F)F)c2)cc1Nc1cc(-c2cccnc2)nc2[nH]ccc12 |  |  | Activity (MDA-MB-231 [3]): Active; Activity (MDA-MB-231 [4]): inactive; TGI (MDA-MB-231 [5]): Dose-dependent effect; Activity (MDA-MB-231 [6]): Active; Activity (MDA-MB-231 [7]): Active; Activity (MDA-MB-231 [8]): inactive; Activity (MDA-MB-231 [9]): inactive; Activity (MDA-MB-231 [10]): Active; Activity (MDA-MB-231 [11]): inactive; Activity (MDA-MB-231 [12]): inactive; Activity (MDA-MB-231 [13]): Active; Activity (MDA-MB-231 [14]): Dose-dependent effect; Activity (MDA-MB-231 [15]): Active; Activity (MDA-MB-231 [16]): Active; Activity (MDA-MB-231 [17]): Active; Activity (MDA-MB-231 [18]): inactive; Activity (MDA-MB-231 [19]): Active; Activity (MDA-MB-231 [20]): Active; Activity (MDA-MB-231 [21]): Active |
| Cc1ccc(C(=O)Nc2cccc(Cl)c2)cc1Nc1cc(-c2cccnc2)nc2[nH]ccc12 | 96.75% | 19.49% |  |
